The text below walks through data of the array DNA melting data of Ke et al. (doi:10.1101/2024.01.08.574731).

Series [1] in a line: folding enthalpy; higher = less favourable; fluorescence melt of hairpins on a sequencing array, two-state fit. Particulars: sodium 0.088 M. The method, boiled down: (§1)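 Cy3 fluorescence of library hairpins on a sequenced MiSeq flow cell, with annealed Cy3 and quencher oligos, was imaged in 50 mM Na-HEPES pH 8.0, 25 mM NaCl in 2.5 °C steps up to 60 °C. Signals were normalised to pre-quench Cy3 and to control variants. Melting temperature and folding enthalpy came from bootstrapped two-state fits, inverse-variance combined over four replicates. Fitted temperatures were raised by 9.35 °C to match UV melts.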

The nature of series [2]: melting temperature; fluorescence melt of hairpins on a sequencing array, two-state fit, raised by 9.35 °C to match UV melts. Particulars: sodium 0.088 M. The method, boiled down: as §1

On to GCTTTGCGAAAGCAGGGC ((..(((....)))..)), for which the folding enthalpy in series [1] was -20.1 kcal/mol. Further, the Tm in series [2] turned out to be 47 °C.
The like results for GATCTTACTTAAGATC ((((((....)))))) were, in that order, -35.6 kcal/mol and 44.1 °C.
For GATCATCCTAATGATC ((((((....)))))) the same measures were -35 kcal/mol and 49 °C.
For GCTTTGCGAAAGCCTAGC (((..((....))..))) the same measures were -13 kcal/mol and 41.1 °C.
With GGTCTAACGAAAGTTACC (((..(((....)))))), in series [1], the folding enthalpy was -10.2 kcal/mol. For the same sequence, in series [2], the Tm was 25.5 °C.
On to TATACGAAAGTATA (((((....))))), for which the folding enthalpy in series [1] is -14.9 kcal/mol. Besides, in series [2], the Tm was found to be 42.1 °C.
Consider GGCGAAACGAAAGTTGCC (((..(((....)))))), for which the folding enthalpy in series [1] is -25.5 kcal/mol. Further, the Tm in series [2] amounted to 49.5 °C.
As to GCCAAGCCGAAAGGCGGC (((..(((....)))))), in series [1], the folding enthalpy is -16.1 kcal/mol. The Tm in series [2] amounted to 64.2 °C.
For GATCGCCGTCGCGATC ((((((....)))))), in series [1], the folding enthalpy is -36.5 kcal/mol. Moreover, the Tm in series [2] was determined as 66.6 °C.
As to GCATCCGGAAACGGACGC ((.((((....)))).)), the folding enthalpy in series [1] was -31.2 kcal/mol. Besides, the Tm in series [2] was 51.3 °C.
Regarding GCGCTACGAAAGTAACGC (((.(((....))).))), the folding enthalpy in series [1] was -41.1 kcal/mol. Besides, in series [2], the Tm stood at 56.5 °C.
As to GATCCACTATGGATC ((((((...)))))), in series [1], the folding enthalpy is -30.6 kcal/mol. In addition, the Tm in series [2] amounted to 52.7 °C.
For GTTAGGGGAAACCCTGAC ((.((((....)))).)) the same measures were -28.4 kcal/mol and 45.6 °C.
On to GCGTGGGGAAACCCATGC ((.((((....)))).)), for which the folding enthalpy in series [1] was -42.3 kcal/mol. For the same sequence, the Tm in series [2] is 57.9 °C.
For the sequence GCGCTAGGAAACCAACGC (((.(.(....).).))), the folding enthalpy in series [1] is -10.5 kcal/mol. In addition, in series [2], the Tm came out at 28.6 °C.
For GCGAACGAAAGTTGGCGC ((((((....)))..))) the same measures were -32.8 kcal/mol and 53.9 °C.
As to GTCCGACGAAAGTCGAC (((.(((....)))))), the folding enthalpy in series [1] was -13.2 kcal/mol. Moreover, the Tm in series [2] worked out at 44.7 °C.
The like results for GATCCCGTCCGGGATC ((((((....)))))) were, in that order, -42 kcal/mol and 67.9 °C.
For GATTAAGCGAAAGCTATC (((..(((....)))))) the same measures were -9.58 kcal/mol and 29.5 °C.
For GCAGTGCGAAAGCAAAGC ((..(((....)))..)), the folding enthalpy in series [1] was -13.3 kcal/mol. In addition, in series [2], the Tm was determined as 51.3 °C.
The like results for GGGGGAGGAAACTCCCTC (.(((((....))))).) were, in that order, -19.3 kcal/mol and 54.6 °C.
As to GCTACTGGAAACAGTAGC (((((((....))))))), the folding enthalpy in series [1] is -44.5 kcal/mol. The Tm in series [2] turned out to be 64 °C.
For GGCAACGGAAACATTGCC (((((.(....).))))), the folding enthalpy in series [1] was -31.6 kcal/mol. Also, the Tm in series [2] is 45.1 °C.
Turning to GCCCAGCGAAAGCCGTGC ((.(.((....)).).)), in series [1], the folding enthalpy was -7.02 kcal/mol. Further, the Tm in series [2] amounted to 27.1 °C.
For GGCTGCGAAAGCATAGCC ((((((....)))..))) the same measures were -35.5 kcal/mol and 57.1 °C.
As to GATCAACGAAAGTTTATC (((.(((....))).))), the folding enthalpy in series [1] is -28 kcal/mol. The Tm in series [2] was determined as 32.5 °C.
As for GCAATGCGAAAGCAGGGC ((..(((....)))..)), in series [1], the folding enthalpy was -25.4 kcal/mol. The Tm in series [2] is 60.9 °C.
In the case of GAGTGCCCGAAAGGGCTC (((..(((....)))))), the folding enthalpy in series [1] was -6.67 kcal/mol. The Tm in series [2] amounted to 35.5 °C.
As to GATCCTCCTGAGGATC ((((((....)))))), in series [1], the folding enthalpy is -41.2 kcal/mol. Besides, in series [2], the Tm came to 57.2 °C.
On to GTGGTAGGAAACTGCTAC ((.(.((....)).).)), for which the folding enthalpy in series [1] is -17.7 kcal/mol. In addition, in series [2], the Tm is 32.1 °C.
Consider GATCCTACCGAGGATC ((((((....)))))), for which the folding enthalpy in series [1] is -39.2 kcal/mol. Also, the Tm in series [2] was 51.2 °C.
GATTTCGGAAACGAGATC (((.(((....))).))): in series [1], the folding enthalpy is -30 kcal/mol. Further, the Tm in series [2] is 41.6 °C.
The like results for GGGAACACGAAAGTGCCC (((..(((....)))))) were, in that order, -19.8 kcal/mol and 45 °C.
Take GGCACTGCGAAAGCAGCC (((..(((....)))))): in series [1], the folding enthalpy is -8.74 kcal/mol. In series [2], the Tm turned out to be 35.9 °C.
Regarding GCCGCAGGAAACTACGGC ((((.((....)).)))), in series [1], the folding enthalpy was -32.5 kcal/mol. Further, the Tm in series [2] was 50.8 °C.
As to GTCTATACGAAAGTAGAC (((..(((....)))))), the folding enthalpy in series [1] is -21.8 kcal/mol. In series [2], the Tm worked out at 36.7 °C.
For GCGAAGCGAAAGCTTGGC ((.((((....)))).)), the folding enthalpy in series [1] was -18.1 kcal/mol. Also, the Tm in series [2] amounted to 52 °C.
For GCGGTAGGAAACTACCAC (.(((((....))))).) the same measures were -15.6 kcal/mol and 44.1 °C.
As to GCGTAGGGAAACCTATGC ((.((((....)))).)), in series [1], the folding enthalpy is -34.1 kcal/mol. The Tm in series [2] was 50.3 °C.
Turning to GACAGAGGAAACTCCGTC (((.(((....))).))), in series [1], the folding enthalpy is -18.3 kcal/mol. Also, the Tm in series [2] was found to be 35 °C.
The like results for GATCGTCGCGACGATC ((((((....)))))) were, in that order, -37.5 kcal/mol and 67.6 °C.
Turning to GTAGTTGGAAACAACTGC (.(((((....))))).), the folding enthalpy in series [1] was -18 kcal/mol. Besides, the Tm in series [2] was 47.6 °C.
Consider GATCAAGCTATTGATC ((((((....)))))), for which, in series [1], the folding enthalpy was -40.8 kcal/mol. The Tm in series [2] is 50.2 °C.
GAGTATGGAAACGTACTC (((((.(....).))))): the folding enthalpy in series [1] was -33.1 kcal/mol. Besides, the Tm in series [2] was 43.5 °C.
On to GCTAGGTCGAAAGACAGC (((..(((....)))))), for which the folding enthalpy in series [1] is -18.1 kcal/mol. The Tm in series [2] worked out at 39.6 °C.
With GTCTAAGGAAACTTGGAC (((.(((....))).))), in series [1], the folding enthalpy is -21.9 kcal/mol. The Tm in series [2] is 40.2 °C.
In the case of GAAATTGGAAACAATTCC (.(((((....))))).), in series [1], the folding enthalpy is -22.9 kcal/mol. Besides, the Tm in series [2] amounted to 30.5 °C.
Turning to GGACCAGGAAACCAGTCC ((((..(....)..)))), the folding enthalpy in series [1] is -20.3 kcal/mol. Further, the Tm in series [2] is 33.9 °C.
For the sequence GTAACGGGAAACCGTCAC ((.((((....)))).)), the folding enthalpy in series [1] was -16.4 kcal/mol. The Tm in series [2] amounted to 35.7 °C.
As for GATCGCAAGCGCGATC ((((((....)))))), in series [1], the folding enthalpy was -31 kcal/mol. Besides, in series [2], the Tm is 67.8 °C.
Regarding CGACGACGGAAACGTTCG (((..(((....)))))), the folding enthalpy in series [1] was -14.5 kcal/mol. The Tm in series [2] was found to be 36.9 °C.
Regarding GCGCAGCGAAAGCTTGGC ((..(((....)))..)), the folding enthalpy in series [1] is -6.35 kcal/mol. In series [2], the Tm was 38.5 °C.
Take GGTGTTCGAAAGAAAACC (((.(((....))).))): in series [1], the folding enthalpy was -25.3 kcal/mol. Further, the Tm in series [2] came to 45.2 °C.
For GGGTTTGAAAAAACCC ((((((....)))))), the folding enthalpy in series [1] was -40 kcal/mol. For the same sequence, the Tm in series [2] was 58.4 °C.
In the case of GACCCGCGAAAGCGCGTC (((.(((....))).))), in series [1], the folding enthalpy is -21.9 kcal/mol. In series [2], the Tm was 47.8 °C.
As to GGGCGCGAAAGCGGACCC ((((((....)))..))), the folding enthalpy in series [1] is -12.8 kcal/mol. In addition, the Tm in series [2] is 61.5 °C.
As to GCCAACGAAAGTTATGGC ((((((....)))..))), the folding enthalpy in series [1] is -30.7 kcal/mol. Besides, the Tm in series [2] turned out to be 45.7 °C.
As to GTCATTGGAAACAACGAC (((.(((....))).))), in series [1], the folding enthalpy is -20.9 kcal/mol. Also, the Tm in series [2] stood at 35.5 °C.
In the case of GGTGACGAAAGTCTTACC ((((((....)))..))), the folding enthalpy in series [1] is -15 kcal/mol. Also, the Tm in series [2] amounted to 35.8 °C.
With GATCATGTTATGATC ((((((...)))))), in series [1], the folding enthalpy was -36.1 kcal/mol. Moreover, the Tm in series [2] was determined as 50.3 °C.
For GATCACTTAGGTGATC ((((((....)))))) the same measures were -41.6 kcal/mol and 57.6 °C.
Turning to CGCTCCCGGAAACGGGCG (((..(((....)))))), the folding enthalpy in series [1] is -15.3 kcal/mol. For the same sequence, the Tm in series [2] turned out to be 42.7 °C.
As for GCTTCGCGAAAGCTAAGC ((((.((....)).)))), the folding enthalpy in series [1] was -20.5 kcal/mol. In addition, the Tm in series [2] worked out at 57.2 °C.
For GGCGAGCGAAAGCTGGCC (((.(((....))).))) the same measures were -34.6 kcal/mol and 68 °C.
For GAACCCGAAAGGGTATTC ((((((....)))..))), the folding enthalpy in series [1] is -9.47 kcal/mol. Further, the Tm in series [2] turned out to be 33.2 °C.
For CGTGAACGGAAACGTACG (((..(((....)))))) the same measures were -21.1 kcal/mol and 35.3 °C.
CGTGACGGAAACGTAACG (((.(((....))).))): the folding enthalpy in series [1] was -37.4 kcal/mol. Further, in series [2], the Tm was 50.3 °C.
With GATCATTTCGATGATC ((((((....)))))), the folding enthalpy in series [1] is -41.6 kcal/mol. For the same sequence, the Tm in series [2] turned out to be 49.2 °C.
Regarding GAGCTGCGAAAGCATCTC (((.(((....))).))), the folding enthalpy in series [1] is -29.4 kcal/mol. In series [2], the Tm came to 46.8 °C.
Regarding GCCATAGGAAACTATGAC (.(((((....))))).), the folding enthalpy in series [1] is -18.2 kcal/mol. Besides, the Tm in series [2] was found to be 34.1 °C.
With GATCGGAAACCGATC ((((((...)))))), in series [1], the folding enthalpy was -38 kcal/mol. Besides, the Tm in series [2] turned out to be 56 °C.
Turning to GATATGGGAAACCATATC (((((((....))))))), the folding enthalpy in series [1] was -37.5 kcal/mol. Besides, the Tm in series [2] stood at 53.3 °C.
Consider GATCTAGGAGTAGATC ((((((....)))))), for which the folding enthalpy in series [1] is -30.2 kcal/mol. For the same sequence, the Tm in series [2] is 40.4 °C.
